Each block holds one compound with its values, some of them ahead of it.
How the values were obtained:
HeLa cells = experiment: Caspase activity assay with fluorogenic substrate Ac-DEVD-AMC in cell lysates; assay type: cell-based, human; settings: HeLa cells treated with STS
In short: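 HeLa cells were seeded at 0.3×10^6 per well in supplemented DMEM at 37 °C, 5% CO₂. […] Cells were lysed in hypotonic PIPES/NP-40 buffer pH 7.4 on ice. Lysate (20 μg protein) was incubated with 50 μM Ac-DEVD-AMC in 100 μL caspase buffer for 1 h at 37 °C. AMC fluorescence (ex 360/em 460) was converted to pmol by free-AMC standard curve; mean of three.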

caspase-7 = biological target: T1, caspase-7 (Homo sapiens, UniProt P55210); experiment: Biochemical inhibition assay, kinact/Ki with AMAC substrate; settings: AMAC-substrates, N = 4
T1 sequence (P55210 24-198 limits assumed): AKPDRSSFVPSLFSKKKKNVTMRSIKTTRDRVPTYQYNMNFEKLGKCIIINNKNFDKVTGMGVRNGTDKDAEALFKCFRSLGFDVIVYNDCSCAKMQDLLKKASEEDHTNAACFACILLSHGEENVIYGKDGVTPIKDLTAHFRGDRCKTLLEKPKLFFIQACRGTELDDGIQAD
T1 sequence (P55210 207-303 limits assumed): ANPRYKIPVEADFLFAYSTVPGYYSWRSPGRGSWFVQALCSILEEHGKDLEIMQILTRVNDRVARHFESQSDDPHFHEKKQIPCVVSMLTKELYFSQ
In short: (§1)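 Continuous fluorogenic inactivation assay with Ac-DEVD-AMAC at 100 μM final. Final enzyme concentrations were 1 nM caspase-3 and 5 nM caspase-7. Enzyme was added to substrate plus inhibitor, and fluorescence (ex 320/em 460) was read immediately. Progress curves were fit to F = -[v₀(1-exp(-kobst))/kobs-Fmax] to give kinact and Ki.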

caspase-8 = caspase-8 (Homo sapiens, UniProt Q14790); experiment: Biochemical inhibition assay, kinact/Ki with AMAC substrate; settings: AMAC-substrates, N = 4
Sequence of caspase-8 (Q14790 217-374 limits assumed): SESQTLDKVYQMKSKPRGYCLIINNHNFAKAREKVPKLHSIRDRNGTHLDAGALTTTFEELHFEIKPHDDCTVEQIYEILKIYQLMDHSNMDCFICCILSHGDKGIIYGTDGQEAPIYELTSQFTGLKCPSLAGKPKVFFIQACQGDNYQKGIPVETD
Sequence of caspase-8 (Q14790 385-479 limits assumed): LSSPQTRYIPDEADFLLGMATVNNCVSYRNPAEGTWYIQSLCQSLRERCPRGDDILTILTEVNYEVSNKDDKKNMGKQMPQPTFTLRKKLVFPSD
In short: (§2)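 Caspase-8 (25 nM), caspase-9 (100 nM) and caspase-10 (20 nM) used Ac-IETD-AMAC; caspase-9 and caspase-10 buffers also had 0.7 M sodium citrate. Caspase-6 (25 nM) used Ac-VEID-AMAC. Fluorescence (ex 320/em 460) was read immediately, and progress curves were fit for kinact and Ki.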

Jurkat cells = settings: ref Solania et al. [2019]; cited from earlier work
caspase-3 [1] = biological target: T2, caspase-3 (Homo sapiens, UniProt P42574); experiment: Biochemical inhibition assay, kinact/Ki with AMAC substrate; settings: AMAC-substrates, N = 4
T2 sequence (P42574 29-175 limits assumed): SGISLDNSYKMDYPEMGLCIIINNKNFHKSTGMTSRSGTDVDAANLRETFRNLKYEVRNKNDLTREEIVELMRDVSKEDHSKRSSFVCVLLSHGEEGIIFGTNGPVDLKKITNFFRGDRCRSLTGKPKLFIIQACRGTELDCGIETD
T2 sequence (P42574 176-277 limits assumed): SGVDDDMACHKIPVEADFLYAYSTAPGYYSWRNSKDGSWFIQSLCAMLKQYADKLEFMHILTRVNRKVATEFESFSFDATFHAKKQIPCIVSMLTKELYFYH
In short: as §1

caspase-9 = biological target: T3, caspase-9 (Homo sapiens, UniProt P55211); experiment: Biochemical inhibition assay, kinact/Ki with AMAC substrate; settings: AMAC-substrates, N = 4
T3 sequence (P55211 1-315 limits assumed): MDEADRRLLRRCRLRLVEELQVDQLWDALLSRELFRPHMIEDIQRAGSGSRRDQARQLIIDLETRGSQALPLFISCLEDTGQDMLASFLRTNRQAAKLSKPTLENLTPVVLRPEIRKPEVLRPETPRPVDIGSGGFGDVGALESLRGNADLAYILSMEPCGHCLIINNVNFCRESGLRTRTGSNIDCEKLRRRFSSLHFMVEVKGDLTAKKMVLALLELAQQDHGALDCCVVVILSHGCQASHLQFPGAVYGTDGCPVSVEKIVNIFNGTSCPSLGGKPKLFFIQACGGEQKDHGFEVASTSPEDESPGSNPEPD
T3 sequence (P55211 331-416 limits assumed): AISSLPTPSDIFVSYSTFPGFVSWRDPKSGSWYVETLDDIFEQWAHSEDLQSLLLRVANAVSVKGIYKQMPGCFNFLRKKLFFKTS
In short: as §2

caspase-3 [2] = biological target: T2, caspase-3; experiment: Biochemical inhibition assay, kinact/Ki with Ac-DEVD-AMC substrate
In short: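 Ac-DEVD-AMC was 50 µM final and inhibitor 20 to 80 nM final. Reference inhibitor Ac-ATS010-KE was run alongside. kinact/Ki was derived as for the AMAC assay.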

caspase-10 = biological target: T4, caspase-10 (Homo sapiens, UniProt Q92851); experiment: Biochemical inhibition assay, kinact/Ki with AMAC substrate; settings: AMAC-substrates, N = 4
T4 sequence (Q92851 220-415 limits assumed): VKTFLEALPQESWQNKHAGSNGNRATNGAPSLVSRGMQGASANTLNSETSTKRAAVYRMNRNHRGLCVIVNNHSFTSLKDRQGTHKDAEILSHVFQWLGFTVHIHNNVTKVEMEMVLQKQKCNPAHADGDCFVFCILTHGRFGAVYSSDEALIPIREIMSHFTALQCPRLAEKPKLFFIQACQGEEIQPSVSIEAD
T4 sequence (Q92851 416-521 limits assumed): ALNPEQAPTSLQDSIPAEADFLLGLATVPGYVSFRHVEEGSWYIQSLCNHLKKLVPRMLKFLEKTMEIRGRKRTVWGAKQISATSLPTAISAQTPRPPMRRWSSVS
In short: as §2

caspase-6 = biological target: T5, caspase-6 (Homo sapiens, UniProt P55212); experiment: as above; settings: AMAC-substrates, N = 4
T5 sequence (P55212 24-179 limits assumed): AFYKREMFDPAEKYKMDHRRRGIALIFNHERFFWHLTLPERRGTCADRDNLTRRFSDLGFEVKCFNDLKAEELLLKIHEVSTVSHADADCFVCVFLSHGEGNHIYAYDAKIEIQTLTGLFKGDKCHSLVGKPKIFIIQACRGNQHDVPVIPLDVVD
T5 sequence (P55212 194-293 limits assumed): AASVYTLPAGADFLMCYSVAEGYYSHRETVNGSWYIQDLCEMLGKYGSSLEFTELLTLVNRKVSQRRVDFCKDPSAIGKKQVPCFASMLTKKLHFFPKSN
In short: as §2

caspase-3 [3] = biological target: T2, caspase-3; settings: ref Solania et al. [2019]; cited from earlier work
HT29 tumours = experiment: Caspase activity in tumour homogenates with fluorogenic substrate; assay type: in vivo, CD1^−/− nude mice; settings: 24 h after treatment
In short: (§3)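 Female CD1 nude mice bore subcutaneous hind-leg xenografts: COLO205 at 2×10⁶ cells, HT29 at 10×10⁶. At about 200 mm³, mice received conatumumab or IgG1 isotype, 1.5 mg/kg i.p. Tumours were taken 24 h later and homogenised. Homogenate (20 μg protein) was incubated with 50 μM Ac-DEVD-AMC in caspase buffer, 1 h, 37 °C. AMC (ex 360/em 460) was quantified in pmol against a free-AMC standard; N = 3.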

COLO205 tumours = experiment: as above; assay type: in vivo, CD1^−/− nude mice; settings: 24 h after treatment
In short: as §3

Compound: CN[C@@H]1C[C@H]2O[C@@](C)([C@@H]1OC)n1c3ccccc3c3c4c(c5c6ccccc6n2c5c31)C(=O)NC4 [STS, staurosporine]
AMC liberation (caspase activity) (HeLa cells): 1598 ± 444 pmol AMC

kinact/Ki C7 (caspase-7): 190000 M⁻¹ s⁻¹
kinact/Ki C8 (caspase-8): 25000 M⁻¹ s⁻¹
kinact/Ki C3 (caspase-3 [1]): 1.7e+06 M⁻¹ s⁻¹
kinact/Ki C9 (caspase-9): 14000 M⁻¹ s⁻¹
kinact/Ki caspase-3 (caspase-3 [2]): 46.48 ± 9.96 × 10^4.s^−1.M^−1
kinact/Ki C10 (caspase-10): 1000 M⁻¹ s⁻¹
kinact/Ki C6 (caspase-6): 300 M⁻¹ s⁻¹
Compound: Ac-3Pal-Asp-Phe(F5)-Phe-Asp-KE [Ac-ATS010-KE, reference compound]
protection from MegaFasL-induced apoptosis (Jurkat cells): able to protect Jurkat cells from MegaFasL-induced apoptosis
increase of kinact/Ki for caspase-3 over the DW3 sequence (caspase-3 [3]): 154 fold

Compound: conatumumab: apoptosis-inducing therapy (Amgen) given to tumour-bearing mice, compared with IgG1 isotype control
caspase activity, liberated AMC (HT29 tumours): 679 ± 63 pmol liberated AMC
caspase activity, liberated AMC (COLO205 tumours): 15,119 ± 761 pmol liberated AMC
